# Measurements gathered from unrelated publications.
# Protocols differ between the studies behind these lines.
# Cell line: PC-3
# Read-out: cell growth or viability
Compound,assay,setting,IC50
CC(C)c1ccc(/C=C2\N=C(SCC(=O)O)N(c3ccccc3)C2=O)cc1,MTT,,50 µg/mL
Nc1cc2cccnc2c2ncccc12,MTT,"48 h, dark",6.2 µM
NS(=O)(=O)c1ccc(-n2nc(-c3nnc(S)o3)cc2-c2ccccc2)cc1,fluorescence,48 h,51.2 µM
O=P1(c2ccccc2)CCCCC1,MTT,72 h,> 100 µM
O=C1/C(=C/c2ccc3ccccc3c2O)NC(=S)N1c1ccccc1,MTT,,6.04 µg/mL
CS(=O)(=O)NCCCCN=C=S,MTT,24 h,25.4 µM
COc1cc(C(=O)c2nc(-c3ccncc3)c[nH]2)cc(OC)c1OC,MTS,72 h,> 1 µM
NS(=O)(=O)c1ccc(-n2nc(C(=O)NN3C(=O)CCC3=O)cc2-c2ccccc2)cc1,fluorescence,48 h,36.2 µM
COc1cc(C(=O)c2nc(-c3cccc4c3CCN4)c[nH]2)cc(OC)c1OC,MTS,72 h,0.022 µM
NS(=O)(=O)c1ccc(-n2nc(C(=O)NN=Cc3ccccc3O)cc2-c2ccccc2)cc1,fluorescence,48 h,18 µM
CC1(P2(=O)CCCCC2)CCCCC1,MTT,72 h,> 100 µM
COc1cc(C(=O)c2nc(-c3cccc4[nH]nnc34)c[nH]2)cc(OC)c1OC,MTS,72 h,0.0203 µM
CC1(P2(=O)CCCCC2)C=CCC=C1,MTT,72 h,> 100 µM
CC(=NNC(=O)c1cc(-c2ccccc2)n(-c2ccc(S(N)(=O)=O)cc2)n1)c1ccc(Br)cc1,fluorescence,48 h,48 µM
COc1cc(C(=O)c2nc(-c3cccc4[nH]ccc34)c[nH]2)cc2c1OC=CO2,MTS,72 h,0.0102 µM
COc1cc(C=NNC(=O)c2cc(-c3ccccc3)n(-c3ccc(S(N)(=O)=O)cc3)n2)cc(OC)c1OC,fluorescence,48 h,33.4 µM
COc1cc(C(=O)c2nc(-c3cccc4[nH]ccc34)c[nH]2)cc2c1OCO2,MTS,72 h,0.005 µM
O[C@@H]1[C@@H](O)[C@H](Nc2cc3cccnc3c3ncccc23)OC[C@H]1O,MTT,"48 h, dark",3.9 µM
NS(=O)(=O)c1ccc(-n2nc(-c3nnc(CCl)o3)cc2-c2ccccc2)cc1,fluorescence,48 h,36.2 µM
